In assay [1] the test system is Escherichia coli. Nature of the assay: Antibacterial activity against Escherichia coli Top10 without harboring KPC-2 assessed as aztreonam MIC by CLSI protocol based method (reference value: 0.5 ug/ml). The format is functional.
Assay [2] has as its system Escherichia coli. Briefly: Antibacterial activity against Escherichia coli Top10 without harboring OXA-48 assessed as ertapenem MIC by CLSI protocol based method (reference value: < 0.03 ug/ml). The format is functional.
The test system of assay [3] is Enterobacter cloacae. Nature of the assay: Inhibition of Enterobacter cloacae CTX-M-15 expressed in Escherichia coli BL21 DE3 assessed as K2/Ki ratio using nitrocefin as substrate by spectrophotometry. In short, it runs like this:
(§1)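 His-tagged enzymes expressed in E. coli BL21(DE3) (IPTG 0.5 mM, 16°C, 18 h), purified by Ni-NTA and size exclusion in 25 mM Tris-HCl pH 7.5, 300 mM NaCl. Carbamoylation k2/Ki from progress curves, reporter nitrocefin 100 μM, 20°C, 100 mM MES pH 6.4; inhibitor up to 100 μM; ≥6 curves, ≥2 independent experiments.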

Assay [4] concerns Escherichia coli. Briefly: Antibacterial activity against Escherichia coli Top10 without harboring AmpC assessed as cefotaxime MIC by CLSI protocol based method (reference value: 0.125 ug/ml). In kind it is functional.
The nature of assay [5]: Inhibition of OXA-48 expressed in Escherichia coli BL21 DE3 assessed as K2/Ki ratio using CENTA as substrate by spectrophotometry. In short, it runs like this:
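OXA-48 expressed in E. coli BL21(DE3) (IPTG 0.5 mM, 16°C, 18 h), purified by Ni-NTA and size exclusion. Carbamoylation k2/Ki by spectrophotometric progress curves with CENTA 100 μM as reporter, 20°C, 100 mM MES pH 6.4; inhibitor up to 100 μM; ≥6 curves from ≥2 independent experiments.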

The test system of assay [6] is Enterobacter cloacae. Nature of the assay: Inhibition of Enterobacter cloacae AmpC expressed in Escherichia coli BL21 DE3 assessed as K2/Ki ratio using nitrocefin as substrate by spectrophotometry. A digest of the protocol:
as §1

Assay [7] is described as follows: Inhibition of TEM1 (unknown origin) expressed in Escherichia coli BL21 DE3 assessed as K2/Ki ratio using nitrocefin as substrate by spectrophotometry. In short, it runs like this:
as §1

Assay [8] relates to Escherichia coli. Briefly: Antibacterial activity against Escherichia coli Top10 harboring OXA-48 assessed as ertapenem MIC by CLSI protocol based method (reference value: 8 ug/ml). In kind it is functional.
Assay [9] is described as follows: Inhibition of KPC-2 (unknown origin) expressed in Escherichia coli BL21 DE3 assessed as K2/Ki ratio using nitrocefin as substrate by spectrophotometry. In short, it runs like this: as §1
In assay [10] the test system is Escherichia coli. Briefly: Antibacterial activity against Escherichia coli Top10 without harboring CTX-M-15 assessed as amoxicillin MIC by CLSI protocol based method (reference value: 8 ug/ml). In kind it is functional.
Assay [11] concerns Escherichia coli. Nature of the assay: Antibacterial activity against Escherichia coli Top10 harboring TEM1 assessed as cefamandole MIC by CLSI protocol based method (reference value: 2048 ug/ml). In kind it is functional.
Assay [12] relates to Escherichia coli. Nature of the assay: Antibacterial activity against Escherichia coli Top10 harboring KPC-2 assessed as aztreonam MIC by CLSI protocol based method (reference value: 2048 ug/ml). In kind it is functional.
In assay [13] the test system is Escherichia coli. Briefly: Antibacterial activity against Escherichia coli Top10 harboring AmpC assessed as cefotaxime MIC by CLSI protocol based method (reference value: 256 ug/ml). The format is functional.
Assay [14] concerns Escherichia coli. Briefly: Antibacterial activity against Escherichia coli Top10 assessed as cefamandole MIC by CLSI protocol based method (reference value: 2 ug/ml). In kind it is functional. A digest of the protocol:
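Broth microdilution in cation-adjusted Mueller-Hinton broth following CLSI. Strain carries a β-lactamase gene cloned in pTRC-99k (kanamycin marker); preculture in BHI with IPTG (500 μM) and kanamycin (50 μg/ml); IPTG (500 μM) also in plates to induce enzyme. β-Lactam MIC read with or without inhibitor at fixed 15 μM (4 μg/ml for avibactam; clavulanate 4 μg/ml). Median of five biological repeats from two independent experiments.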

Assay [15] concerns Escherichia coli. Briefly: Antibacterial activity against Escherichia coli Top10 harboring CTX-M-15 assessed as amoxicillin MIC by CLSI protocol based method (reference value: 2048 ug/ml). The format is functional.
Assay [16] deals with Enterobacter cloacae. Briefly: Inhibition of Enterobacter cloacae CTX-M-15 N132G mutant expressed in Escherichia coli BL21 DE3 assessed as K2/Ki ratio using nitrocefin as substrate by spectrophotometry. In short, it runs like this:
as §1

The next assay concerns Bacteria. Nature of the assay: Inhibition of bacterial KPC-2 N132G mutant expressed in Escherichia coli BL21 DE3 assessed as K2/Ki ratio using nitrocefin as substrate by spectrophotometry. A digest of the protocol:
as §1

Active and inactive are the calls of the source. No cut-off for these calls is given here.

What is called MIC is the least concentration at which growth counts as inhibited. In the case of `CC(C)(C)OC(=O)NCCC(=O)Nc1ccc(-c2cn(C[C@@H]3CC[C@@H]4CN3C(=O)N4OS(=O)(=O)[O-])nn2)cc1.[Na+]`, the MIC is 0.5 µg/mL in the assay on Escherichia coli [1]; < 0.03 µg/mL with Escherichia coli [2]; 0.125 µg/mL in the assay on Escherichia coli [4]; 16 µg/mL with Escherichia coli [8]; 8 µg/mL in the assay with Escherichia coli [10]; 256 µg/mL in the assay with Escherichia coli [11]. In addition, the MIC stood at 512 µg/mL in the assay with Escherichia coli [12], 128 µg/mL in the assay with Escherichia coli [13], 2 µg/mL in the assay with Escherichia coli [14] and 768 µg/mL with Escherichia coli [15]. Besides, the Ratio in the assay with Enterobacter cloacae [3] is 2400 M⁻¹ s⁻¹; in assay [5], 150 M⁻¹ s⁻¹; in the assay with Enterobacter cloacae [6], 180 M⁻¹ s⁻¹; in assay [7], 3700 M⁻¹ s⁻¹; in assay [9] it was 1100 M⁻¹ s⁻¹.
Turning to `NC(=O)[C@@H]1CC[C@@H]2CN1C(=O)N2OS(=O)(=O)[O-].[Na+]` [AVIBACTAM SODIUM], the MIC in the assay on Escherichia coli [1] was 0.25 µg/mL; in the assay on Escherichia coli [2], < 0.03 µg/mL; in the assay with Escherichia coli [4], 0.125 µg/mL; with Escherichia coli [8], 0.5 µg/mL; in the assay with Escherichia coli [10], 2 µg/mL; in the assay with Escherichia coli [11] it was 2 µg/mL. The MIC in the assay with Escherichia coli [12] amounted to 0.5 µg/mL; in the assay on Escherichia coli [13], 1 µg/mL; with Escherichia coli [14], 2 µg/mL; in the assay with Escherichia coli [15] it was 2 µg/mL. Besides, the Ratio in the assay with Enterobacter cloacae [16] is 70 M⁻¹ s⁻¹; in the assay with Enterobacter cloacae [3], 130000 M⁻¹ s⁻¹; in [5], 980 M⁻¹ s⁻¹; in the assay on Bacteria, 53 M⁻¹ s⁻¹; with Enterobacter cloacae [6], 18000 M⁻¹ s⁻¹; in [7], 88000 M⁻¹ s⁻¹. Also, in assay [9], the Ratio came out at 26000 M⁻¹ s⁻¹.
For the compound `CC(C)(C)OC(=O)N1CCC(c2cn(C[C@@H]3CC[C@@H]4CN3C(=O)N4OS(=O)(=O)[O-])nn2)CC1.[Na+]`, the MIC with Escherichia coli [1] was 0.25 µg/mL; in the assay on Escherichia coli [2] it was < 0.03 µg/mL; in the assay on Escherichia coli [4], 0.125 µg/mL; in the assay on Escherichia coli [8], 16 µg/mL; in the assay on Escherichia coli [10], 8 µg/mL; in the assay on Escherichia coli [11], 256 µg/mL. Also, the MIC in the assay on Escherichia coli [12] stood at 2050 µg/mL; in the assay on Escherichia coli [13], 128 µg/mL; with Escherichia coli [14], 2 µg/mL; with Escherichia coli [15], 4100 µg/mL. Further, the Ratio stood at 230 M⁻¹ s⁻¹ with Enterobacter cloacae [3]; 210 M⁻¹ s⁻¹ in assay [5]; 29 M⁻¹ s⁻¹ in the assay on Enterobacter cloacae [6]; 1700 M⁻¹ s⁻¹ in [7]; 830 M⁻¹ s⁻¹ in [9].
`O=C1N2C[C@@H](CC[C@H]2Cn2cc(-c3ccccc3)nn2)N1OS(=O)(=O)[O-].[Na+]`: the MIC is 0.25 µg/mL with Escherichia coli [1]; < 0.03 µg/mL with Escherichia coli [2]; 0.25 µg/mL in the assay with Escherichia coli [4]; 8 µg/mL with Escherichia coli [8]; 8 µg/mL with Escherichia coli [10]; 16 µg/mL with Escherichia coli [11]. For the same compound, the MIC was determined as 64 µg/mL in the assay on Escherichia coli [12], 128 µg/mL with Escherichia coli [13], 4 µg/mL in the assay on Escherichia coli [14] and 64 µg/mL in the assay on Escherichia coli [15]. Moreover, the Ratio was determined as 140 M⁻¹ s⁻¹ in the assay on Enterobacter cloacae [16]; 6900 M⁻¹ s⁻¹ with Enterobacter cloacae [3]; 110 M⁻¹ s⁻¹ in assay [5]; 21 M⁻¹ s⁻¹ in the assay with Bacteria; 200 M⁻¹ s⁻¹ in the assay on Enterobacter cloacae [6]; 4700 M⁻¹ s⁻¹ in assay [7]. For the same compound, in [9], the Ratio was 930 M⁻¹ s⁻¹.
As to `O=C1N2C[C@@H](CC[C@H]2Cn2ccnn2)N1OS(=O)(=O)[O-].[Na+]`, the MIC in the assay with Escherichia coli [1] is 0.25 µg/mL; in the assay on Escherichia coli [2], < 0.03 µg/mL; in the assay with Escherichia coli [4], 0.125 µg/mL; with Escherichia coli [8], 8 µg/mL; in the assay on Escherichia coli [10] it was 8 µg/mL; in the assay on Escherichia coli [11] it was 8 µg/mL. The MIC turned out to be 512 µg/mL in the assay with Escherichia coli [12], 16 µg/mL in the assay on Escherichia coli [13], 2 µg/mL in the assay with Escherichia coli [14] and 64 µg/mL with Escherichia coli [15]. For the same compound, the Ratio with Enterobacter cloacae [16] turned out to be 6.6 M⁻¹ s⁻¹; in the assay with Enterobacter cloacae [3], 280 M⁻¹ s⁻¹; in assay [5] it was 140 M⁻¹ s⁻¹; with Bacteria, 31 M⁻¹ s⁻¹; in the assay with Enterobacter cloacae [6], 210 M⁻¹ s⁻¹; in assay [7], 1200 M⁻¹ s⁻¹. Moreover, in [9], the Ratio worked out at 280 M⁻¹ s⁻¹.
As for `O=C1N2C[C@@H](CC[C@H]2Cn2cc(-c3cccnc3)nn2)N1OS(=O)(=O)[O-].[Na+]`, the MIC with Escherichia coli [1] is 0.25 µg/mL; in the assay on Escherichia coli [2] it was < 0.03 µg/mL; in the assay with Escherichia coli [4], 0.125 µg/mL; in the assay with Escherichia coli [8], 8 µg/mL; in the assay with Escherichia coli [10] it was 2 µg/mL; in the assay on Escherichia coli [11], 8 µg/mL. Moreover, the MIC is 32 µg/mL with Escherichia coli [12], 128 µg/mL in the assay on Escherichia coli [13], 2 µg/mL in the assay with Escherichia coli [14] and 32 µg/mL in the assay on Escherichia coli [15]. The Ratio in the assay on Enterobacter cloacae [3] is 1700 M⁻¹ s⁻¹; in the assay with Enterobacter cloacae [6] it was 85 M⁻¹ s⁻¹; in [7], 1400 M⁻¹ s⁻¹; in assay [9], 550 M⁻¹ s⁻¹. Also, in assay [5], the Ratio result is “inactive”.

For the origin of these results see ChEMBL document CHEMBL4342503, “Diazabicyclooctane Functionalization for Inhibition of β-Lactamases from Enterobacteria” (2020).
